Laboratory results reported in ChEMBL document CHEMBL1121719, “1-Oxacephalosporins: enhancement of beta-lactam reactivity and antibacterial activity” (1981).
Values after ≈ are worked out from the molar mass of the structure shown.

Experiments:
[1] = biological target: Beta-lactamase (Escherichia coli K-12) (UniProt P00811); experiment: Hydrolysis rate by the beta-lactamase from Escherichia coli 6 relative to cephaloridine.
Method in brief: (§1)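 Cells were grown statically in nutrient phosphate broth for 16 h at 37 °C and disrupted ultrasonically. β-lactamase was partially purified on CM-Sephadex C-50. Substrate (100 μM final) was hydrolysed in 0.1 M potassium phosphate pH 7.0 at 30 °C, with the enzyme diluted in buffer containing 0.001% gelatin. Rate came from the slope of UV optical density decrease and was expressed relative to cephaloridine = 100.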

[2] = biological target: Beta-lactamase TEM (Escherichia coli) (UniProt P62593); experiment: Hydrolysis rate by the beta-lactamase from Escherichia coli W3110 RTEM relative to cephaloridine.
Method in brief: (§2)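 Constitutive producers were grown statically in nutrient phosphate broth at 37 °C for 16 h, then sonicated. Enzyme was partially purified on DEAE-Sephadex A-25 (phosphate gradient, 0.01 M pH 8.0 to 0.5 M pH 6.2). Assay conditions: 0.1 M potassium phosphate pH 7.0, 30 °C, 0.001% gelatin in enzyme diluent, 100 μM final substrate. Hydrolysis rate was taken from the slope of UV absorbance decrease, with cephaloridine set to 100.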

[3] = biological target: T1, Beta-lactamase (Klebsiella oxytoca) (UniProt Q8RT60); experiment: Hydrolysis rate by beta-lactamase of Klebsiella sp. 363 relative to cephaloridine (100); method in brief: as §2
T1 sequence (whole entry): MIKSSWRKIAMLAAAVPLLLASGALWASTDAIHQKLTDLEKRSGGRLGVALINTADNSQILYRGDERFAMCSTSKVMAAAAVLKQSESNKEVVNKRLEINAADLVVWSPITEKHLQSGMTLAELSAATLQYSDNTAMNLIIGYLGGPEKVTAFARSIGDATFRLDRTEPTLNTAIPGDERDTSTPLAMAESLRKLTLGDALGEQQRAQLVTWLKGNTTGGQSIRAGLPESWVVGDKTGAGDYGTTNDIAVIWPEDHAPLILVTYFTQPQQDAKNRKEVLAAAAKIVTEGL

Escherichia coli [4] = experiment: Inhibitory concentration of compound was tested against gram negative Escherichia coli 73.; assay type: functional
Method in brief: (§3)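 MIC by agar dilution on sensitivity test agar with serial twofold antibiotic dilutions. The inoculum was an overnight tryptose broth culture diluted to about 10⁶ cells/mL. Plates were incubated at 37 °C for 18-20 h. MIC was the lowest concentration inhibiting visible growth.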

Escherichia coli [5] = experiment: Inhibitory concentration of compound was tested against gram negative Escherichia coli H organism.; assay type: functional; method in brief: as §3
Escherichia coli [6] = experiment: Inhibitory concentration of compound was tested against gram negative Escherichia coli NIH JC-2.; assay type: functional; method in brief: as §3
Klebsiella pneumoniae [7] = experiment: Inhibitory concentration of compound was tested against gram negative Klebsiella pneumoniae.; assay type: functional; method in brief: as §3
Klebsiella pneumoniae [8] = experiment: (§4) Inhibitory concentration of compound was tested against gram negative Klebsiella sp 363.; assay type: functional; method in brief: as §3
Proteus mirabilis [9] = experiment: Inhibitory concentration of compound was tested against gram negative Proteus mirabilis PR-4.; assay type: functional; method in brief: as §3
[10] = system: Beta-lactamase (Proteus vulgaris); experiment: Hydrolysis rate by the beta-lactamase from Proteus vulgaris 31 relative to cephaloridine.
Escherichia coli [11] = experiment: Inhibitory concentration of compound was tested against gram negative Escherichia coli H organism; assay type: functional; method in brief: as §3
Escherichia coli [12] = experiment: Inhibitory concentration of compound was tested against gram negative Escherichia coli NIH JC-2; assay type: functional; method in brief: as §3
Klebsiella = experiment: as §4; assay type: functional; method in brief: as §3
Klebsiella pneumoniae [13] = experiment: Inhibitory concentration of compound was tested against gram negative Klebsiella pneumoniae
[14] = system: Beta-lactamase (Klebsiella sp.); experiment: Hydrolysis rate by the beta-lactamase from Klebsiella sp. 363 relative to cephaloridine (100)
Proteus mirabilis [15] = experiment: Inhibitory concentration of compound was tested against gram negative Proteus mirabilis PR-4.
[16] = system: Beta-lactamase (Proteus vulgaris); experiment: Hydrolysis rate by the beta-lactamase from Proteus vulgaris 31 relative to cephaloridine (100)
[17] = system: Beta-lactamase (Enterobacter cloacae); experiment: Hydrolysis rate by the beta-lactamase from Enterobacter cloacae 214 relative to cephaloridine (100)
[18] = biological target: Beta-lactamase (Enterobacter cloacae) (UniProt P05364); experiment: Hydrolysis rate by the beta-lactamase from Enterobacter cloacae 214 relative to cephaloridine (100); c= Hydrolysis was not detected; method in brief: as §1
[19] = biological target: Beta-lactamase (Escherichia coli K-12) (UniProt P00811); experiment: Hydrolysis rate by the beta-lactamase from Escherichia coli 6 relative to cephaloridine (100); c= Hydrolysis was not detected; method in brief: as §1
[20] = biological target: Beta-lactamase (Enterobacter cloacae) (UniProt P05364); experiment: Hydrolysis rate by the beta-lactamase from Enterobacter cloacae 214 relative to cephaloridine (100);c= Hydrolysis was not detected; method in brief: as §1
[21] = biological target: Beta-lactamase (Escherichia coli K-12) (UniProt P00811); experiment: Hydrolysis rate by the beta-lactamase from Escherichia coli 6 relative to cephaloridine (100);c= Hydrolysis was not detected; method in brief: as §1

Chain of Beta-lactamase TEM (Escherichia coli) (P62593 whole entry): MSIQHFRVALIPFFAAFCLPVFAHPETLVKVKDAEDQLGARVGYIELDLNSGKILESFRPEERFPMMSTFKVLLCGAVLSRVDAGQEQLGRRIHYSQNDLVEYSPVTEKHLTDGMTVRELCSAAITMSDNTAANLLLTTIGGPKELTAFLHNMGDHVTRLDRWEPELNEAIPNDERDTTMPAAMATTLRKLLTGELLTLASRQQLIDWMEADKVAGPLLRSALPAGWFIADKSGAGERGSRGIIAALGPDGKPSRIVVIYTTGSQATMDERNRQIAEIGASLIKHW
Chain of Beta-lactamase (Escherichia coli K-12) (P00811 whole entry): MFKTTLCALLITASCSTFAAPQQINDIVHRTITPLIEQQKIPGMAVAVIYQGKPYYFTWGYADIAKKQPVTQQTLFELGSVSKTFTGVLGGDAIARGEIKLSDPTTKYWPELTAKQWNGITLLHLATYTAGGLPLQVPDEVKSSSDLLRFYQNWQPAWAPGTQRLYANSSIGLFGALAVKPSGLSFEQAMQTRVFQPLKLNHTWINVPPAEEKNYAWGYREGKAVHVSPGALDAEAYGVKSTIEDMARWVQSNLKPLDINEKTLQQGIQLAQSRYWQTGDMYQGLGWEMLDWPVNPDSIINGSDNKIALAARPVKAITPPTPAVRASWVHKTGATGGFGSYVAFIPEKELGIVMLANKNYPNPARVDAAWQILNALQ
Chain of Beta-lactamase (Enterobacter cloacae) (UniProt P05364) (P05364 21-381 limits assumed): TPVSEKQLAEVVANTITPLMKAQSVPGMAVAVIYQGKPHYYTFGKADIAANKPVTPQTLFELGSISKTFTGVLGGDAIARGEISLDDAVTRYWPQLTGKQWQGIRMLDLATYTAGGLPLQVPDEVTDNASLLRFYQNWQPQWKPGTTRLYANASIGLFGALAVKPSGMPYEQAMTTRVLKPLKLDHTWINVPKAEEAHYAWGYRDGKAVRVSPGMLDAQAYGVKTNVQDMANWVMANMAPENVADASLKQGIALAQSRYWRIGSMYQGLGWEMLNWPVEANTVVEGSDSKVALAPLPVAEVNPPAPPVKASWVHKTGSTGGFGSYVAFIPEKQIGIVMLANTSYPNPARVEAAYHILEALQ

Row | Compound | Relative hydrolysis rate [1] | Relative hydrolysis rate [2] | Relative hydrolysis rate [3] | MIC (Escherichia coli [4]) [µg/mL] | MIC (Escherichia coli [5]) [µg/mL] | MIC (Escherichia coli [6]) [µg/mL] | MIC (Klebsiella pneumoniae [7]) [µg/mL] | MIC (Klebsiella pneumoniae [8]) [µg/mL] | MIC (Proteus mirabilis [9]) [µg/mL] | Relative hydrolysis rate [10] | further results
1 | Cn1nnnc1SCC1=C(C(=O)O)N2C(=O)C(NC(=O)Cc3csc(N)n3)C2OC1 (configuration not stated) | 360 | 350 | 240 | > 100 | 0.1 (≈ 0.221 µM) | 0.2 (≈ 0.442 µM) | 0.2 (≈ 0.442 µM) | > 100 | 0.2 (≈ 0.442 µM) | 770 | –
2 | Cn1nnnc1SCC1=C(C(=O)O)N2C(=O)C(NC(=O)/C(=N\O)c3ccc(NS(C)(=O)=O)cc3)C2OC1 (configuration not stated) | 5.5 | 290 | 350 | > 100 | 0.78 (≈ 1.41 µM) | 0.78 (≈ 1.41 µM) | 0.78 (≈ 1.41 µM) | > 100 | 1.56 (≈ 2.82 µM) | 330 | –
3 | CC1=C(C(=O)O)N2C(=O)C(NC(=O)CSC(F)(F)F)C2OC1 (configuration not stated) | 910 | 18 | 100 | 100 (≈ 294 µM) | 3.13 (≈ 9.2 µM) | 6.25 (≈ 18.4 µM) | 6.25 (≈ 18.4 µM) | > 100 | 25 (≈ 73.5 µM) | 500 | –
4 | Cn1nnnc1SCC1=C(C(=O)O)N2C(=O)C(NC(=O)C(O)c3ccccc3)C2SC1 (configuration not stated) | 14 | 55 | 130 | 25 (≈ 54.1 µM) | 0.2 (≈ 0.432 µM) | 0.39 (≈ 0.843 µM) | 0.39 (≈ 0.843 µM) | > 100 | 0.78 (≈ 1.69 µM) | – | –
5 | CC1=C(C(=O)O)N2C(=O)C(NC(=O)C(N)c3ccccc3)C2OC1 (configuration not stated) | 260 | 12 | – | – | – | – | – | – | – | – | Relative hydrolysis rate [14]: 9.6; Relative hydrolysis rate [16]: 330; Relative hydrolysis rate [17]: 95
6 | CCN1CCN(C(=O)NC(C(=O)NC2C(=O)N3C(C(=O)O)=C(CSc4nnnn4C)COC23)c2ccc(OC(N)=O)cc2)C(=O)C1=O (configuration not stated) | 10 | 110 | 0.69 | 12.5 (≈ 18.6 µM) | ≤ 0.013 | ≤ 0.013 | ≤ 0.013 | 12.5 (≈ 18.6 µM) | 0.2 (≈ 0.297 µM) | 34 | –
7 | Cn1nnnc1SCC1=C(C(=O)O)N2C(=O)C(NC(=O)/C(=N\O)c3ccc(NS(C)(=O)=O)cc3)C2SC1 (configuration not stated) | 2.2 | 34 | 35 | 50 (≈ 87.9 µM) | 0.78 (≈ 1.37 µM) | 0.78 (≈ 1.37 µM) | 1.56 (≈ 2.74 µM) | > 100 | 6.25 (≈ 11 µM) | 170 | –
8 | Cn1nnnc1SCC1=C(C(=O)O)N2C(=O)C(NC(=O)C(C(=O)O)c3ccc(O)cc3)C2OC1 (configuration not stated) | – | 19 | 80 | 50 (≈ 102 µM) | 0.2 (≈ 0.408 µM) | 0.2 (≈ 0.408 µM) | 0.2 (≈ 0.408 µM) | 100 (≈ 204 µM) | 0.39 (≈ 0.795 µM) | 86 | Relative hydrolysis rate [18]: Hydrolysis not detected; Relative hydrolysis rate [19]: Hydrolysis not detected
9 | Cn1nnnc1SCC1=C(C(=O)O)N2C(=O)C(NC(=O)Cc3ccc(O)cc3)C2OC1 (configuration not stated) | 1200 | 560 | 630 | > 100 | 0.39 (≈ 0.874 µM) | 0.78 (≈ 1.75 µM) | 0.78 (≈ 1.75 µM) | > 100 | 0.39 (≈ 0.874 µM) | 710 | –
10 | CCN1CCN(C(=O)NC(C(=O)NC2C(=O)N3C(C(=O)O)=C(CSc4nnnn4C)CSC23)c2ccc(OC(N)=O)cc2)C(=O)C1=O (configuration not stated) | 5.1 | 59 | 3.1 | 12.5 (≈ 18.2 µM) | ≤ 0.013 | 0.1 (≈ 0.145 µM) | 0.05 (≈ 0.0726 µM) | > 100 | 1.56 (≈ 2.27 µM) | 16 | –
11 | Cn1nnnc1SCC1=C(C(=O)O)N2C(=O)C(NC(=O)Cc3csc(N)n3)C2SC1 (configuration not stated) | 120 | 17 | 4.1 | 1.56 (≈ 3.33 µM) | 0.05 (≈ 0.107 µM) | 0.1 (≈ 0.213 µM) | 0.1 (≈ 0.213 µM) | 6.25 (≈ 13.3 µM) | 0.1 (≈ 0.213 µM) | 250 | –

The next lines start with results.

Row | Relative hydrolysis rate [1] | Relative hydrolysis rate [2] | Relative hydrolysis rate [3] | MIC (Escherichia coli [4]) [µg/mL] | MIC (Escherichia coli [5]) [µg/mL] | MIC (Escherichia coli [6]) [µg/mL] | MIC (Klebsiella pneumoniae [7]) [µg/mL] | MIC (Klebsiella pneumoniae [8]) [µg/mL] | MIC (Proteus mirabilis [9]) [µg/mL] | Relative hydrolysis rate [10] | Compound | further results
12 | 57 | 0.75 | – | – | – | – | – | – | – | – | CC1=C(C(=O)O)N2C(=O)[C@@H](NC(=O)[C@H](N)c3ccccc3)[C@H]2SC1 | –
13 | 750 | 1.5 | – | > 100 | – | – | – | – | – | 160 | CC1=C(C(=O)O)N2C(=O)C(NC(=O)CSC(F)(F)F)C2SC1 (configuration not stated) | MIC (Escherichia coli [11]): 25 µg/mL (≈ 70.2 µM); MIC (Escherichia coli [12]): 50 µg/mL (≈ 140 µM); MIC (Klebsiella): > 100 µg/mL; MIC (Klebsiella pneumoniae [13]): 50 µg/mL (≈ 140 µM); Relative hydrolysis rate [14]: 6.2; MIC (Proteus mirabilis [15]): 50 µg/mL (≈ 140 µM)
14 | 39 | 370 | 360 | > 100 | 0.05 (≈ 0.112 µM) | 0.05 (≈ 0.112 µM) | 0.05 (≈ 0.112 µM) | 100 (≈ 224 µM) | 0.1 (≈ 0.224 µM) | 300 | Cn1nnnc1SCC1=C(C(=O)O)N2C(=O)C(NC(=O)C(O)c3ccccc3)C2OC1 (configuration not stated) | –
15 | 360 | 39 | 120 | 25 (≈ 54.1 µM) | 0.78 (≈ 1.69 µM) | 3.13 (≈ 6.77 µM) | 1.56 (≈ 3.37 µM) | 100 (≈ 216 µM) | 1.56 (≈ 3.37 µM) | 410 | Cn1nnnc1SCC1=C(C(=O)O)N2C(=O)C(NC(=O)Cc3ccc(O)cc3)C2SC1 (configuration not stated) | –
16 | 150 | 620 | 380 | > 100 | 0.78 (≈ 1.78 µM) | 0.78 (≈ 1.78 µM) | 1.56 (≈ 3.56 µM) | > 100 | 1.56 (≈ 3.56 µM) | 1200 | Cc1nnc(SCC2=C(C(=O)O)N3C(=O)C(NC(=O)Cn4cnnn4)C3OC2)s1 (configuration not stated) | –
17 | – | – | – | 25 (≈ 55 µM) | 1.56 (≈ 3.43 µM) | 1.56 (≈ 3.43 µM) | – | – | – | – | Cc1nnc(SCC2=C(C(=O)O)N3C(=O)C(NC(=O)Cn4cnnn4)C3SC2)s1 (configuration not stated) | MIC (Klebsiella): > 100 µg/mL
18 | – | 0.96 | 6.3 | 50 (≈ 98.7 µM) | 3.13 (≈ 6.18 µM) | 3.13 (≈ 6.18 µM) | 3.13 (≈ 6.18 µM) | 50 (≈ 98.7 µM) | 3.13 (≈ 6.18 µM) | 20 | Cn1nnnc1SCC1=C(C(=O)O)N2C(=O)C(NC(=O)C(C(=O)O)c3ccc(O)cc3)C2SC1 (configuration not stated) | Relative hydrolysis rate [20]: Hydrolysis not detected; Relative hydrolysis rate [21]: Hydrolysis not detected
